Assay results: PubChem BioAssay
Inconclusive results are not listed.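 Rule for the calls, unless noted: active = growth inhibition above 25% in both replicates, a cutoff set 3 SD above the mean; inconclusive = above 25% in only one replicate; inactive = the rest.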

Experiments:
[1] = OD615 S. cerevisiae growth inhibition, permissive medium, pilot counter-assay, permissive growth control for S. cerevisiae lifespan shortening project (AID 705); details: OD615, 24 h, at 10 µM, stronger effect = higher value
How it was run: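 System: engineered DeaD yeast; Medium: permissive raffinose/galactose medium; Compound dosing: 10 µM single dose, 0.25% DMSO; Incubation: 4 h cell pre-growth, 24 h exposure at 30 °C; Technique: OD at 615 nm; Evaluation: growth inhibition from lowered OD615 after 24 h.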

[2] = Restrictive medium S. cerevisiae growth inhibition, OD615, pilot screen of yeast lifespan reduction project, restrictive growth control (AID 706;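 active = growth inhibition above a set limit, 3 SD over mean compound inhibition, in both replicates, cut at about 43% in these data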;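 note: modified DeaD lifespan yeast strain shifted to restrictive glucose medium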); details: OD615, 48 h, at 10 µM, stronger effect = higher value
How it was run: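 Material: modified S. cerevisiae; buffer or medium: CSMM-D glucose medium; doses: one concentration, 10 µM final, 0.25% DMSO; incubation: 48 h compound exposure at 30 °C; detection: optical density at 615 nm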

[3] = viability gain of MRP-1-high H69AR cells under doxorubicin, pilot screen, MRP-1 activator project, CellTiter-Glo, duplicate (AID 807;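 active = viability increase at or above a cutoff of the median across tested compounds plus 3 SD, cut at about 8.5% in these data, passing the limit was not always enough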;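 note: compound pretreatment 18-22 h then 72 h combined with doxorubicin; 0% = doxorubicin alone and 100% = vehicle without doxorubicin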); details: H69AR viability with doxorubicin, CellTiter-Glo luminescence; at 10 µM; stronger effect = higher value
[4] = growth suppression of beta-catenin knockout HCT116, pilot screen, human colon tumor cells (AID 823;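 active = cell viability at or below a set limit in both duplicate runs, the limit being the all-compound median minus 4 SD, cut at about 23% in these data, passing the limit was not always enough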;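 note: 0% = wells killed by 20 µM Hyamine and 100% = untreated DMSO cell wells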); details: CellTiter-Glo, 60 h, at 10 µM, stronger effect = lower value
[5] = growth suppression of PTEN-deleted HCT116, pilot screen, cell-based, HCT116 clonal line, CellTiter-Glo (AID 824;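 active = viability at or below 27.92% in each of two runs, the all-compound median minus 4 SD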;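 note: 0% = 20 µM Hyamine control and 100% = vehicle cell control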); details: 60 h, at 10 µM, stronger effect = lower value
[6] = inhibitors of the yeast RAM network, pilot screen, dse1pr::URA3 reporter, 5-FOA selection (AID 869;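 active = inhibition over a set limit, the all-compound mean plus 3 SD, in both replicate runs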;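 note: 0% = DMSO wells with no growth and 100% = 10 µM 1-NA-PP1 with full growth; RAM network block rescues cells from 5-FOA so hits raise OD615 growth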); details: S. cerevisiae dse1pr::URA3 5-FOA growth, OD615, 2 d; at 10 µM; stronger effect = higher value; strain carries analog-sensitive mutant Cbk1 kinase
[7] = RAM signaling pathway blockade in yeast – S. cerevisiae, Pdr1DBD-CYC8 efflux-inhibited sensitized strain, primary screen (AID 1298;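 active = RAM network inhibition above 8.4% in each of two replicates, 3 SD over the compound average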;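 note: 0% = DMSO untreated cells without growth and 100% = 10 µM 1-NA-PP1 full growth; higher means more yeast growth rescued from 5-FOA killing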); details: S. cerevisiae cbk1-as DSE1-URA3 strain, 5-FOA growth OD615, 2 d; at 50 µM; stronger effect = higher value

Cn1c(=O)c2c(SCC(=O)N3CCC(Cc4ccccc4)CC3)nc(C3CC3)nc2n(C)c1=O
inactive: growth inhibition [1] -0.44% | growth inhibition [2] -9.93% | viability increase [3] -1.06% | viability [4] 92.9% | viability [5] 88.1% | inhibition [6] 1.28% | RAM network inhibition [7] 0.47%

Nc1cc(C(F)(F)F)ccc1C(=O)O
inactive: growth inhibition [1] 9.88% | growth inhibition [2] 9.9% | viability increase [3] -1.66% | viability [4] 97.3% | viability [5] 95.3% | inhibition [6] 0.43% | RAM network inhibition [7] 0.63%

COc1cc(C2C3=C(CC(C)(C)CC3=O)N(C)C(=O)N2C)cc(OC)c1OC (stereo not drawn)
inactive: growth inhibition [1] -7.27% | growth inhibition [2] -16.8% | viability increase [3] -0.06% | viability [4] 104% | viability [5] 103% | inhibition [6] 0.385% | RAM network inhibition [7] -0.15%

CCN(CCCNC(=O)CN1C(=O)COc2ccccc21)c1ccccc1
inactive: growth inhibition [1] 0.42% | growth inhibition [2] -11.2% | viability increase [3] 1.23% | viability [4] 95.9% | viability [5] 88.3% | inhibition [6] 1.61% | RAM network inhibition [7] 3.49%

O=C(O)CSCC(=O)c1ccccc1
inactive: growth inhibition [1] -6.96% | growth inhibition [2] -1.74% | viability increase [3] 0.58% | viability [4] 107% | viability [5] 101% | inhibition [6] 1.15% | RAM network inhibition [7] -0.89%

CCCc1nc(SCC(=O)NCc2ccc3c(c2)OCO3)c2c(=O)n(C)c(=O)n(C)c2n1
inactive: growth inhibition [1] 1.28% | growth inhibition [2] 7.41% | viability increase [3] -6.51% | viability [4] 61.1% | viability [5] 57.5% | inhibition [6] 2.25% | RAM network inhibition [7] 5.66%

Cc1ccc(NC(=O)CCNS(=O)(=O)c2cccc3nonc23)cc1
inactive: growth inhibition [1] -4.17% | growth inhibition [2] -8.23% | viability increase [3] -1.47% | viability [4] 105% | viability [5] 95.5% | inhibition [6] 0.755% | RAM network inhibition [7] 4.98%

CN(CC(=O)NC1CCCCCCC1)S(=O)(=O)c1cccc2cccnc12
inactive: growth inhibition [1] 0.055% | growth inhibition [2] 0.405% | viability increase [3] -1.32% | viability [4] 93.2% | viability [5] 87.1% | inhibition [6] 1.26% | RAM network inhibition [7] 2.33%

O=C(C1=C(O)C(=O)N(CCN2CCOCC2)C1c1ccncc1)c1ccco1 (stereo not drawn)
inactive: growth inhibition [1] -15.4% | growth inhibition [2] 2.89% | viability increase [3] -3.57% | viability [4] 98.3% | viability [5] 93.2% | inhibition [6] 2.35% | RAM network inhibition [7] 2.42%

O=C(NCCN1CCN(c2cccc(Cl)c2)CC1)C1CCCN(S(=O)(=O)c2cnc[nH]2)C1 (stereo not drawn)
inactive: growth inhibition [1] 3.09% | growth inhibition [2] 3.15% | viability increase [3] -1.5% | viability [4] 91.1% | viability [5] 89.7% | inhibition [6] 0.895% | RAM network inhibition [7] 5.7%

Cn1c(SCc2c(F)cccc2Cl)nnc1-c1cnccn1
inactive: growth inhibition [1] 3.5% | growth inhibition [2] 9.8% | viability increase [3] -0.67% | viability [4] 96.5% | viability [5] 93.8% | inhibition [6] 1.94% | RAM network inhibition [7] 5.07%

O=C1C2C(c3ccccc3)C=CC(c3ccccc3)C2C(=O)N1CCO (stereo not drawn)
inactive: growth inhibition [1] -10.9% | growth inhibition [2] -8.43% | viability increase [3] -3.35% | viability [4] 94.7% | viability [5] 95.3% | inhibition [6] 0.33% | RAM network inhibition [7] 4.03%

COC(=O)c1cc(=O)nc2scc(C)n12
inactive: growth inhibition [1] -13% | growth inhibition [2] -18.9% | viability increase [3] -0.3% | viability [4] 103% | viability [5] 99.5% | inhibition [6] 0.885% | RAM network inhibition [7] 4.74%

O=C(O)CC(Cn1cnnn1)c1ccccc1 (stereo not drawn)
inactive: growth inhibition [1] 3.8% | growth inhibition [2] -2.96% | viability increase [3] -0.66% | viability [4] 103% | viability [5] 101% | inhibition [6] 1.12% | RAM network inhibition [7] 2.58%

Cc1noc(C(=O)NCc2ccco2)c1Cl
inactive: growth inhibition [1] -10.3% | growth inhibition [2] -34.1% | viability increase [3] -3.01% | viability [4] 102% | viability [5] 101% | inhibition [6] 1.78% | RAM network inhibition [7] 2.4%

Cc1cccc(NC(=O)CSc2nnc(-c3ccccc3)n2N)c1
inactive: growth inhibition [1] -0.87% | growth inhibition [2] 0.675% | viability increase [3] -1.81% | viability [4] 100% | viability [5] 98.9% | inhibition [6] 1.93% | RAM network inhibition [7] 4.31%

CCCN1C(=O)c2cc(C(=O)Nc3ccccc3CC)ccc2C1O (stereo not drawn)
inactive: growth inhibition [1] -6.36% | growth inhibition [2] -1.31% | viability increase [3] -0.05% | viability [4] 101% | viability [5] 108% | inhibition [6] 0.77% | RAM network inhibition [7] 3.59%

Oc1ccccc1CNc1nc2ccccc2n1CCN1CCCCC1
inactive: growth inhibition [1] -15.8% | growth inhibition [2] -9.88% | viability increase [3] -8.6% | viability [4] 52.5% | viability [5] 48.8% | inhibition [6] 2.86% | RAM network inhibition [7] 1.77%

CCOC(=O)C1=C(C)NC(=O)NC1c1ccco1 (stereo not drawn)
inactive: growth inhibition [1] 1.02% | growth inhibition [2] -9.79% | viability increase [3] -3.38% | viability [4] 103% | viability [5] 105% | inhibition [6] -0.995% | RAM network inhibition [7] -0.57%

O=S(=O)(NCc1ccc2c(c1)OCO2)c1cnc[nH]1
inactive: growth inhibition [1] -5.07% | growth inhibition [2] 0.305% | viability increase [3] 1.17% | viability [4] 107% | viability [5] 106% | inhibition [6] 0.885% | RAM network inhibition [7] 0.72%

CCOC(=O)c1ccc(N2CSC3=C(C#N)C(c4ccc(OC)cc4OC)CC(=O)N3C2)cc1 (stereo not drawn)
inactive: growth inhibition [1] 6.21% | growth inhibition [2] 24.4% | viability increase [3] -4.16% | viability [4] 92.3% | viability [5] 93.2% | inhibition [6] 2.44% | RAM network inhibition [7] 1.72%

CC1Cc2ccccc2N1C1=NS(=O)(=O)c2ccccc21 (stereo not drawn)
inactive: growth inhibition [1] -3.44% | growth inhibition [2] -25.5% | viability increase [3] -1.97% | viability [4] 91.7% | viability [5] 96.5% | inhibition [6] 2.68% | RAM network inhibition [7] 7%

O=S(=O)(c1ccc(Cl)c(Cl)c1)N1CCc2nc3ccccc3n2CC1
inactive: growth inhibition [1] -5.17% | growth inhibition [2] 4.47% | viability increase [3] -1.28% | viability [4] 98.9% | viability [5] 102% | inhibition [6] 1.75% | RAM network inhibition [7] 6.73%

CCc1nc(C)cn1S(=O)(=O)c1ccc(Cl)c(Cl)c1Cl
inactive: growth inhibition [1] -6.5% | growth inhibition [2] -13.9% | viability increase [3] -0.17% | viability [4] 99.3% | viability [5] 98.7% | inhibition [6] 0.805% | RAM network inhibition [7] 7.3%
